Our source for the outcome, activation and potentiation values is PubChem BioAssay.

Experiment [1] in a line: nonspecific flux increase, KCNQ1-free cells – parental CHO cells, counter-screen for KCNQ1 potentiator project (AID 493006;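 active means duplicate-averaged activation above buffer control mean plus 5 SD of those controls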;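 on activation: fluorescence ratio of max minus min over baseline after K+ and Tl+ depolarization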). To be noted: parental CHO-K1 cells, FluxOR thallium flux, at 10 µM; hits give high values. The gist of the method: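 Material: parental CHO-K1 cells, FluxOR dye-loaded; Also added: Potassium/thallium depolarization pulse; Schedule: overnight 37 °C plating, 90 min dye, 20 min dark compound; Signal: kinetic FluxOR fluorescence, 10 s baseline, 110 s after stimulus.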
(In general: The purpose of a counterscreen is to sort out artefacts and off-target activity.)

Experiment [2] has as its target Potassium voltage-gated channel subfamily KQT member 1 (Homo sapiens) (UniProt P51787). Nature of the experiment: enhancement of KCNQ1 channel thallium flux – FluxOR thallium flux, CHO cells, duplicates, confirmation (AID 493007).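 On outcome: cells depolarized by a potassium plus thallium sulfate stimulus after compound.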 The following applies: KCNQ1 cell line, FluxOR thallium flux fluorescence, at 10 µM; hits give high values, % of reference activator effect, buffer zero. In a few lines: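 System: KCNQ1-expressing CHO cell line; technique: kinetic thallium influx fluorescence with FluxOR dye, 10 s baseline, 110 s post-stimulus; timing: dye 90 min then compound 20 min, both at room temperature; controls: buffer-only wells as 0% and R-L3 activator as 100%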

Experiment [3] deals with Potassium voltage-gated channel subfamily KQT member 2 (Rattus norvegicus) (UniProt O88943). Nature of the experiment: KCNQ2 thallium flux enhancement – KCNQ2-CHO-K1 cells, selectivity assay for KCNQ1 potentiator project (AID 493009;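 active means mean duplicate potentiation above the buffer control mean plus 5 SD of buffer wells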;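 further: assay conditions were tuned for KCNQ1 rather than KCNQ2 modulators; signal is max minus min fluorescence divided by baseline after thallium stimulus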). To be noted: FluxOR thallium flux fluorescence, at 10 µM; hits give high values, scaled: buffer 0, activator control 100.
Potassium voltage-gated channel subfamily KQT member 2 (Rattus norvegicus), sequence (O88943 whole entry, looked up): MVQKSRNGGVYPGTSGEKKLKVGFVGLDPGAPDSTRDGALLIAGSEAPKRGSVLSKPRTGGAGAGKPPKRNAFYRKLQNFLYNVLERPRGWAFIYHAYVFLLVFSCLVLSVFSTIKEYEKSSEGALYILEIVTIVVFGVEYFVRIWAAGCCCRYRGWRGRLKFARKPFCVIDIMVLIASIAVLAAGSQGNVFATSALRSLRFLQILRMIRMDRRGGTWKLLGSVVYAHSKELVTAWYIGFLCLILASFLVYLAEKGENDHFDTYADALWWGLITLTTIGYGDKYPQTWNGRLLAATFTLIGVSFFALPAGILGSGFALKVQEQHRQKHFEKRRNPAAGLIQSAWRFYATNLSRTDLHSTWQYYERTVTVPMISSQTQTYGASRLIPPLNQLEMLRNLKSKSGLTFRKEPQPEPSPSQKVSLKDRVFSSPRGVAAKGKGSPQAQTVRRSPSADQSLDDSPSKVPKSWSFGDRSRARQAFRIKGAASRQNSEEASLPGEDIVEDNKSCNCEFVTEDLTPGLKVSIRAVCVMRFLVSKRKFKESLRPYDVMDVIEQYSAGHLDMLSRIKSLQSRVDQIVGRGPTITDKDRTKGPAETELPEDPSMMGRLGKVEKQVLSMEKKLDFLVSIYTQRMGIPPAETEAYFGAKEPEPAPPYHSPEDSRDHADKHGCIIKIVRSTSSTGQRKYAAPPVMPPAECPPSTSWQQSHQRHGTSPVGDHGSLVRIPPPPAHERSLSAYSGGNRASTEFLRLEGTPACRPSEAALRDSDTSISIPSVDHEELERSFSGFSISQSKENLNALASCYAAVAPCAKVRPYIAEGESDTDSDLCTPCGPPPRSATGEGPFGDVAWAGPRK
For experiment [4], the target named is Potassium voltage-gated channel subfamily KQT member 1 (Homo sapiens) (UniProt P51787). Nature of the experiment: KCNQ1 activators by electrophysiology – IonWorks patch clamp, KCNQ1-CHO cells, orthogonal assay for KCNQ1 potentiator project, confirmation (AID 493184;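 active means current rise at least 3 SD above the untreated control mean in each of two repeat wells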). The following applies: automated patch clamp current, at 10 µM; hits give high values. The gist of the method: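 Test system: KCNQ1-expressing CHO cells. Medium: pH 7.4 external bath. Probe or stimulus: voltage step from -90 mV holding to +40 mV, 2,000 ms. Compound: 10 µM final, single point. Detection: automated perforated-patch electrophysiology. Read-out: percent current increase versus pre-compound level. Repeats: two replicates.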
Potassium voltage-gated channel subfamily KQT member 1 (Homo sapiens), sequence (P51787 whole entry, looked up): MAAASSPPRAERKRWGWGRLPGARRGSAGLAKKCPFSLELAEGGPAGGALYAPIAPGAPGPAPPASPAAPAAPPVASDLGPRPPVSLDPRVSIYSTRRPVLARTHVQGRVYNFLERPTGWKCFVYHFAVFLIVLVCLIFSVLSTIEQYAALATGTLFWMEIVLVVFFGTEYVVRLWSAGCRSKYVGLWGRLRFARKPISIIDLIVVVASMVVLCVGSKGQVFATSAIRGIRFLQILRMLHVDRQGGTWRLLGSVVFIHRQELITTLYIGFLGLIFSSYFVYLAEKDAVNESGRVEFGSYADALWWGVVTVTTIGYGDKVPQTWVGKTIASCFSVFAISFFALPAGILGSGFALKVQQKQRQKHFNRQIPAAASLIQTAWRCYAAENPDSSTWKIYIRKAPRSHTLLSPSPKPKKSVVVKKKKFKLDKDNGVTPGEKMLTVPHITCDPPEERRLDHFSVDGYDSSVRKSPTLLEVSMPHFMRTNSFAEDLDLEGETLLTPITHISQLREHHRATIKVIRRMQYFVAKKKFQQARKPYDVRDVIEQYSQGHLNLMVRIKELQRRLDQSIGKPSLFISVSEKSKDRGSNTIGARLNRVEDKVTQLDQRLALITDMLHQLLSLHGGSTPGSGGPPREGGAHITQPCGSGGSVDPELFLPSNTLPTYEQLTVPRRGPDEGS
On the technique in general: The patch-clamp technique gives a direct electrical read-out from membranes.

The structures appear in SMILES notation. The source made the active and inactive calls.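 How the source made its calls, unless noted: active means potentiation averaged over duplicate wells exceeding buffer-only control mean by more than 3 SD; inactive means the rest.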

Take `Nc1nc(COc2ccccc2C=O)nc(Nc2ccccc2)n1`: the outcome in experiment [1], in experiment [2], in experiment [3] and in experiment [4] was inactive.
For `CC(Oc1ccc(Br)cc1)C(=O)Nc1ccc(S(=O)(=O)N(C)C2CCN(C)CC2)cc1` (stereo not given), the activation in experiment [1] is 626% (active). In addition, the potentiation was 190% (active) in experiment [2] and 570% (active) in experiment [3]. Moreover, the outcome in experiment [4] was inactive.
`COc1ccc(C(=O)NC(=S)NNC(=O)c2ccc3ccccc3n2)cc1`: the result in experiment [1] and in experiment [4] was inactive. The results for the potentiation in experiment [2] and in experiment [3] were 26% (active) and 160% (active), respectively.
Turning to `COc1ccccc1-c1nc(C#N)c(N2CC(C)CC(C)C2)o1` (stereo not given), the result in experiment [1], in experiment [2], in experiment [3] and in experiment [4] was inactive.
Take `CCOc1ccc2nc(Nc3nc4ccc(NC(C)=O)cc4s3)sc2c1`: the outcome in experiment [1], in experiment [2], in experiment [3] and in experiment [4] was inactive.
Consider `Cc1ccc(C(=O)NCCC(=O)NCc2cc(=O)n(C)c(=O)n2C)cc1`, for which the outcome in experiment [1], in experiment [2], in experiment [3] and in experiment [4] was inactive.
On to `Cn1nc(SCC(=O)O)sc1=S`, for which the result in experiment [1], in experiment [2], in experiment [3] and in experiment [4] was inactive.
With `Fc1ccc(NC(=S)N/N=C/c2ccc(F)c(F)c2)c(F)c1`, the result in experiment [1], in experiment [2], in experiment [3] and in experiment [4] was inactive.
On to `O=C(CCC1CCN(C(=O)c2cncs2)CC1)Nc1ccccc1`, for which, in experiment [1], the activation was 446% (active). The potentiation in experiment [2] is 164% (active); in experiment [3], 464% (active). Moreover, in experiment [4], the result was inactive.
The like results for `CC(=O)c1c(C)[nH]c(-c2ccccc2)nc1=S` were, in that order, 151% (active), 40% (active), 178% (active) and “inactive”.
As to `COc1ccc(CCN2CC(C(=O)Nc3ccc4c(c3)OCO4)CC2=O)cc1OC` (stereo not given), the activation in experiment [1] was 156% (active). In addition, the potentiation in experiment [2] is 21% (active); in experiment [3], 158% (active). Also, the result in experiment [4] was inactive.
As for `COC(=O)c1ccsc1NC(=O)CN1CCN(Cc2ccc3c(c2)OCO3)CC1`, the outcome in experiment [1], in experiment [2], in experiment [3] and in experiment [4] was inactive.
In the case of `Cc1nnc(C)n1/N=C/c1cc(Br)cc(Br)c1O`, the activation in experiment [1] was 145% (active). Besides, the outcome in experiment [2], in experiment [3] and in experiment [4] was inactive.
Consider `Cc1ccc(Cn2ncc3c(NN)ncnc32)cc1`, for which the result in experiment [1], in experiment [2], in experiment [3] and in experiment [4] was inactive.
On to `C/C(=N\NC(=O)C1COc2ccccc2O1)c1ccc(N2CCOCC2)cc1` (stereo not given), for which the result in experiment [1], in experiment [2], in experiment [3] and in experiment [4] was inactive.
Regarding `O=C(CSc1nc(=O)n2ccccc2n1)NCc1ccccc1`, the outcome in experiment [1], in experiment [2], in experiment [3] and in experiment [4] was inactive.
For the molecule `COc1ccc(S(=O)(=O)N2CCCC(C(=O)O)C2)cc1` (stereo not given), the result in experiment [1], in experiment [2], in experiment [3] and in experiment [4] was inactive.
On to `Cc1ccc(N2C(=O)N3[C@H](c4ccc(F)cc4)[C@@H]4C(=O)N(C5CCCCC5)C(=O)[C@@H]4[C@]3(Cc3ccccc3)C2=O)cc1`, for which the result in experiment [1], in experiment [2], in experiment [3] and in experiment [4] was inactive.
Turning to `CCCc1cc(=O)n2[nH]c(C)c(-c3ccc(Cl)cc3)c2n1`, the activation in experiment [1] is 180% (active). Besides, the potentiation in experiment [2] is 23% (active); in experiment [3], 172% (active). The result in experiment [4] was inactive.
With `C/C(=N\NC(=S)Nc1cccc(C)c1)c1cc2ccccc2o1`, the activation in experiment [1] was 159% (active). The potentiation is 60% (active) in experiment [2] and 172% (active) in experiment [3]. The outcome in experiment [4] was inactive.
Turning to `Cn1c(=O)c2c(SC3CCCC3)nc(C3CC3)nc2n(C)c1=O`, the result in experiment [1], in experiment [2], in experiment [3] and in experiment [4] was inactive.
Regarding `CN(C(=O)c1ccco1)c1nnc(-c2ccc(F)cc2)s1`, the result in experiment [1], in experiment [2], in experiment [3] and in experiment [4] was inactive.
As for `CCC(=O)NNc1nc2c(Cl)cccc2s1`, the outcome in experiment [1], in experiment [2], in experiment [3] and in experiment [4] was inactive.
For the molecule `COC(=O)c1cc2c(ccc3ccccc32)oc1=O`, the result in experiment [1], in experiment [2], in experiment [3] and in experiment [4] was inactive.
Take `Oc1c(N=Nc2ccccn2)ccc2ccccc12`: the activation in experiment [1] was 182% (active). In addition, the potentiation in experiment [2] is 91.5% (active); in experiment [3], 168% (active). For the same molecule, the result in experiment [4] was inactive.
On to `CSc1nccc(-c2nn(-c3ccc(C)cc3)ccc2=O)n1`, for which the outcome in experiment [1], in experiment [2], in experiment [3] and in experiment [4] was inactive.
Take `CCc1nccn1S(=O)(=O)c1ccc2ccc(C)cc2c1`: the result in experiment [1], in experiment [2], in experiment [3] and in experiment [4] was inactive.
For the molecule `O=C(NCc1ccc(F)cc1)C1CCC(CNS(=O)(=O)c2ccccc2)CC1` (stereo not given), the outcome in experiment [1], in experiment [2], in experiment [3] and in experiment [4] was inactive.
As to `O=c1c2c3c(sc2[nH]c(=S)n1Cc1ccco1)CCC3`, the activation in experiment [1] was 264% (active). Moreover, the potentiation is 108% (active) in experiment [2] and 289% (active) in experiment [3]. Besides, the result in experiment [4] was inactive.
Turning to `CC(C)(C)c1ccc2c(c1)OC(C(=O)N/N=C\c1ccccn1)CO2` (stereo not given), the result in experiment [1], in experiment [2], in experiment [3] and in experiment [4] was inactive.
